Laboratory results as given in PubChem BioAssay.
The source made the active and inactive calls.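 How the source made its calls, unless noted: active means compounds giving at least 50% inhibition in the cell-based MKP-3 phosphatase rescue imaging test; inactive means the rest.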

What was measured:
[1] = inhibitors of TNFa-induced NFkB p65 translocation, primary screen, imaging, HUVEC, MLSMR starter and 10KST1 sets (AID 438;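 active means inhibition above 20% together with a positive visual image hit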;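 further: compound added about 3h40 before a 20 min TNFalpha stimulation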;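 on inhibition: signal is the nuclear over cytoplasmic p65 intensity ratio per well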); settings: HUVEC TNFa-induced p65 nuclear translocation; cell count: measured here: nuclei count (cytotoxicity indicator), at 2.08 µM; inhibition: at 2 µM, stronger effect = higher value, 0% TNFa-plus-vehicle, 100% no-TNFa wells
[2] = endothelial E-selectin expression blockers – imaging, HUVEC, immunofluorescence, MLSMR starter and 10KST1 sets, primary screen (AID 487;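 active means visually confirmed hit in the image check and inhibition above 20%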;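 on inhibition: signal is fraction of cell area covered by stained E-selectin grains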;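 on nuclei count: 100% = median nuclei count of all wells on the same plate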); settings: HUVEC TNFalpha-induced E-selectin immunofluorescence imaging, at 2 µM; inhibition: stronger effect = higher value; nuclei count: measured here: cell number, toxicity
[3] = Primary imaging screen for DUSP6 inhibitors that restore phospho-Erk in transfected HeLa cells, chemical complementation (AID 609); settings: HeLa MKP-3 transfected, phospho-Erk imaging KS statistic, at 10 µM, cells stimulated with TPA for 15 min;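 on inhibition: phospho-Erk level distribution per well compared with pooled transfected vehicle control wells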
[4] = biological target: Dual specificity protein phosphatase 6 (Homo sapiens) (UniProt Q16828); assay: as above; settings: HeLa MKP-3 transfected, phospho-Erk imaging KS statistic; at 10 µM; stronger effect = higher value; cells stimulated with TPA for 15 min
Sequence of Dual specificity protein phosphatase 6 (Homo sapiens) (Q16828 whole entry, looked up): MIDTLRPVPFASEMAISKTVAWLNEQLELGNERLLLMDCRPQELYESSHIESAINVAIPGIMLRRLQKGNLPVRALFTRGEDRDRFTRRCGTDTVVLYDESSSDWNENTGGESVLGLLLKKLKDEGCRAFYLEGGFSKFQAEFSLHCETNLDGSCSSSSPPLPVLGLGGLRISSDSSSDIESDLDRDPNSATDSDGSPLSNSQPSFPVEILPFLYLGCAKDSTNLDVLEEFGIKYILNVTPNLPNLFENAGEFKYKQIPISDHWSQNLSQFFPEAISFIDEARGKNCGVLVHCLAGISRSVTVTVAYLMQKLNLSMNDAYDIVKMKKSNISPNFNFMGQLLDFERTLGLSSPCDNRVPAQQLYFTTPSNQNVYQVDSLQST

[5] = biological target: Voltage-gated potassium channel subunit beta-2 (Rattus norvegicus) (UniProt P62483); assay: inhibitors of rat Kvbeta2 reductase activity – biochemical, NADPH fluorescence, primary screen (AID 622;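 active means fluorescence slope higher than the sample average by over 3 SD, cut at about -0.22 in these data, passing the limit was not always enough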;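 further: slope of raw intensity against log time taken from 70 to 1610 s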); settings: recombinant KvBeta, 4-cyanobenzaldehyde reduction, at 10 µM, stronger effect = higher value
Sequence of Voltage-gated potassium channel subunit beta-2 (Rattus norvegicus) (P62483 whole entry, looked up): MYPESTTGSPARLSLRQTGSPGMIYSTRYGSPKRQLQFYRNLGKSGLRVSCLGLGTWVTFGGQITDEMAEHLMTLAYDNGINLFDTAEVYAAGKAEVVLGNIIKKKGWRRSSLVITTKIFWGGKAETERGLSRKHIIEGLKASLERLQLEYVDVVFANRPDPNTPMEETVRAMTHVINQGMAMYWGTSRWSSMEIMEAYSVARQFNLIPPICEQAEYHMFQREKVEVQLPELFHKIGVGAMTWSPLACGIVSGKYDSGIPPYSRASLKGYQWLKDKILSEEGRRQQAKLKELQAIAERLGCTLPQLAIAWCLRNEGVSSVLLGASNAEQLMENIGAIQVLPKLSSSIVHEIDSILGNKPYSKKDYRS

[6] = biological target: Voltage-gated potassium channel subunit beta-2 (Rattus norvegicus) (UniProt P62483); assay: enhancers of rat Kvbeta2 NADPH turnover – biochemical, NADPH fluorescence, primary screen (AID 623;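 active means NADPH fluorescence slope more negative than the mean of all samples by about 3 SD, 99.7% confidence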;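 further: fluorescence intensity change per second fitted from 20 to 320 s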); settings: Recombinant KvBeta, NADPH fluorescence decrease slope, 10 min; at 10 µM; stronger effect = lower value
[7] = biological target: Alpha-2C adrenergic receptor (Homo sapiens) (UniProt P18825); assay: compounds altering alpha2C-coupled GIRK flux – cell-based, HEK293 alpha2C/GIRK1/2, thallium flux, primary screen (AID 624;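 active means fluorescence slope after compound addition differing from the mean of all screened samples at 99.7% confidence, in either direction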;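 further: slope of fluorescence ratio to pre-addition baseline per second over 15 to 24 s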); settings: thallium flux BTC fluorescence, at 10 µM, actives lie on both sides
Sequence of Alpha-2C adrenergic receptor (Homo sapiens) (P18825 whole entry, looked up): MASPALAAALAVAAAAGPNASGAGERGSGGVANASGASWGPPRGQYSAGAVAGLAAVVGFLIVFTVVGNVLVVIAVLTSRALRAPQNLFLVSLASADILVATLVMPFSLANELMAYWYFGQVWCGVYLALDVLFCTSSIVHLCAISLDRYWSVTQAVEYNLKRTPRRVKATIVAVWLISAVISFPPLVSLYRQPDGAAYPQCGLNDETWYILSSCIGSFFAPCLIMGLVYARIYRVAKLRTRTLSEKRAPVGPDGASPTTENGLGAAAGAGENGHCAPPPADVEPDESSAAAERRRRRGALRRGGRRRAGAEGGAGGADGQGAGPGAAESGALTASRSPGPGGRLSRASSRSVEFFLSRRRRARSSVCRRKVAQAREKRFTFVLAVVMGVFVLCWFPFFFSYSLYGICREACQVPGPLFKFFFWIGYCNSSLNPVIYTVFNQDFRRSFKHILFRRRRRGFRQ

[8] = inhibitors of larval lipid processing in zebrafish, primary screen, whole organism, PED6 fluorescence, gall bladder and intestine (AID 686;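 active means a full or partial loss of lipid-probe fluorescence in the fish gall bladder, intestine or both, judged by eye; inactive means no fluorescence loss, or compound toxic to the fish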;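 further: larvae 5 to 7 days old with five fish per well; signal comes from phospholipase A2 cleavage of quenched PED6 carried via bile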); settings: Zebrafish larvae PED6 lipid processing, fluorescence scoring; screened at 20 µM (by protocol)
How it was run: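 Incubation: overnight exposure of larvae to compound plus PED6 / Test system: live zebrafish larvae aged 5-7 days, whole organism / Amount: 5 larvae per well / Read-out basis: visual per-well fluorescence inhibition score / Signal: visual fluorescence microscopy scoring of gall bladder, gut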

[9] = loss of swimming-algae plug formation – whole organism, Chlamydomonas reinhardtii, WT vs cilia-less mutant, absorbance, 96-well, primary screen (AID 463189;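 active means inhibition at or above 50% relative to wild type and mutant plate controls; inactive means inhibition below 50%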;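 further: 0% = wild type cc124 cells in DMSO and 100% = ciliumless bld1 mutant cells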); settings: Chlamydomonas reinhardtii gravitaxis, OD600 absorbance, 2 days; at 10 µM; stronger effect = higher value
[10] = measured here: cell density z-score
[11] = measured here: nuclear c-Myc green intensity z-score
[12] = measured here: nuclear pErk red intensity z-score, stronger effect = higher value

| Structure (SMILES) | cell count [1] | inhibition [1] | inhibition [2] | nuclei count [2] | z-score [3, 10] | z-score [3, 11] | z-score [3, 12] | inhibition [4] | fluorescence slope [5] | NADPH fluorescence slope [6] | slope [7] | outcome [8] | inhibition [9] |
| --- | --- | --- | --- | --- | --- | --- | --- | --- | --- | --- | --- | --- | --- |
| COc1ccc(NC2CC(=O)N(C)C2=O)cc1 (stereo unspecified) | 334 | -4.4% (inactive) | 15% (inactive) | 92.4% | -0.811 | 0.0749 | 1.77 | 7.42% (inactive) | -0.424 (inactive) | 1.4e-05 (inactive) | 0.00509 (inactive) | inactive | 30.2% (inactive) |
| CCC1(C)Cc2c(sc3[nH]c(=O)[nH]c(=O)c23)CS1 (stereo unspecified) | 666 | -8.2% (inactive) | -11.4% (inactive) | 170% | 0.81 | -1.43 | -0.857 | 1.75% (inactive) | -0.519 (inactive) | -4.7e-05 (inactive) | 0.00488 (inactive) | inactive | 2.21% (inactive) |
| CCOC(=O)c1ccc(NC(=O)CCC(CC)C(=O)O)cc1 (stereo unspecified) | 402 | -23.7% (inactive) | -228% (inactive) | 167% | 1.04 | -1.56 | -0.382 | 27.7% (inactive) | -0.349 (inactive) | -9.3e-06 (inactive) | 0.00545 (inactive) | inactive | -1.41% (inactive) |
| COc1cccc(C2/C(=C(\O)c3ccc4c(c3)OCCO4)C(=O)C(=O)N2CCN(C)C)c1 (stereo unspecified) | 509 | -0.6% (inactive) | -108% (inactive) | 138% | 1 | -0.131 | -0.387 | 17.5% (inactive) | -0.546 (inactive) | -3.2e-05 (inactive) | 0.00546 (inactive) | inactive | -11.2% (inactive) |
| COC(=O)CN(c1nc(C)c(Br)c(OC)n1)S(=O)(=O)c1ccc(C)cc1 | 598 | 6.5% (inactive) | -10.9% (inactive) | 142% | 0.877 | 0.344 | 0.387 | 9.82% (inactive) | -0.379 (inactive) | -2.1e-05 (inactive) | 0.0055 (inactive) | inactive | -5.5% (inactive) |
| C=CCc1c(C)c(C#N)c2nc3ccccc3n2c1N1CCN(C)CC1 | 528 | -23% (inactive) | -93.7% (inactive) | 150% | -0.94 | -0.784 | -1.36 | -15% (inactive) | -0.476 (inactive) | -2e-05 (inactive) | 0.00524 (inactive) | inactive | 7.97% (inactive) |
| O=C(NC1(C(F)(F)F)C(=O)Nc2c1c(=O)[nH]c(=O)n2-c1ccccc1)c1cccnc1 (stereo unspecified) | 471 | 1.9% (inactive) | -47.1% (inactive) | 106% | -0.151 | -1.59 | 0.837 | 3.5% (inactive) | -0.52 (inactive) | -2.5e-05 (inactive) | 0.00618 (inactive) | inactive | 32% (inactive) |
| CN1CCN(C(=O)CSc2nc(-c3ccncc3)ccc2C#N)CC1 | 690 | -11.2% (inactive) | -21.2% (inactive) | 192% | 0.498 | 0.894 | -1.8 | -7.28% (inactive) | -0.416 (inactive) | -5e-05 (inactive) | 0.00348 (inactive) | inactive | -6.09% (inactive) |
| Cn1c(N2CCOCC2)nc2c1c(=O)n(Cc1ccc(Cl)c(Cl)c1)c(=O)n2C | 616 | -1.9% (inactive) | -39.8% (inactive) | 146% | -0.645 | 0.0379 | -0.103 | 2.46% (inactive) | -0.474 (inactive) | -0.000203 (inactive) | 0.00465 (inactive) | inactive | 24.4% (inactive) |
| Cn1c(=O)n(C)c2cc(C(=O)c3ccccc3)ccc21 | 534 | -14.4% (inactive) | 24.3% (inactive) | 180% | 2.47 | -0.33 | -1.62 | 20.2% (inactive) | -0.53 (inactive) | -6.3e-05 (inactive) | 0.00503 (inactive) | inactive | -6.61% (inactive) |
| COc1ccc(-c2nnc3sc(COc4ccccc4)nn23)cc1 | 645 | -8.4% (inactive) | -95.8% (inactive) | 154% | -0.369 | -0.469 | -1.07 | 4.72% (inactive) | -0.445 (inactive) | -0.000151 (inactive) | 0.00767 (inactive) | inactive | 150% (active) |
| O=C(O)c1cc2n(n1)C(C(F)(F)F)CC(c1ccccc1)N2 (stereo unspecified) | 514 | -9.8% (inactive) | -120% (inactive) | 117% | -1.15 | -0.827 | 0.269 | 3.66% (inactive) | -0.503 (inactive) | -0.000107 (inactive) | 0.00535 (inactive) | inactive | -2% (inactive) |
| CCCCCNC(=O)c1c(N)n(/N=C/c2ccco2)c2nc3ccccc3nc12 | 351 | -5.8% (inactive) | -71.9% (inactive) | 147% | 1.49 | -0.91 | -0.977 | 17.4% (inactive) | -0.416 (inactive) | -0.000149 (inactive) | 0.00624 (inactive) | inactive | 14.7% (inactive) |
| Cc1ccc(OCC(=O)N2CCC(N3CCCCCC3)CC2)cc1 | 387 | -12% (inactive) | -349% (inactive) | 176% | -0.193 | 0.541 | -0.692 | 9.39% (inactive) | -0.391 (inactive) | -2.1e-05 (inactive) | 0.00447 (inactive) | inactive | 4.12% (inactive) |
| O=C(c1cncc(Br)c1)N1CCCc2ccccc21 | 517 | -1.1% (inactive) | 51.3% (inactive) | 97.5% | 0.808 | -0.814 | -0.316 | -7.86% (inactive) | -0.448 (inactive) | -1.4e-05 (inactive) | 0.00474 (inactive) | inactive | -3.67% (inactive) |
| COn1c(=S)[nH]c2ccccc2c1=O | 454 | 0.3% (inactive) | -12.8% (inactive) | 98.1% | -1.19 | 0.293 | -0.609 | 3.5% (inactive) | -0.496 (inactive) | -7.7e-06 (inactive) | 0.00619 (inactive) | inactive | 1.26% (inactive) |
| c1cc(-c2nnc3sc(C4CCCCC4)nn23)ccn1 | 660 | -3% (inactive) | -26.6% (inactive) | 150% | 0.217 | -0.0752 | 0.0462 | -7.86% (inactive) | -0.419 (inactive) | -0.00016 (inactive) | 0.00483 (inactive) | inactive | 70.8% (active) |
| CCOC(=O)CCCCC(=O)NC(CO)C(=O)NC (stereo unspecified) | 573 | -3.8% (inactive) | -97.8% (inactive) | 204% | -1.05 | 1.41 | -0.705 | 22.1% (inactive) | -0.374 (inactive) | -2.1e-05 (inactive) | 0.00506 (inactive) | inactive | -2.9% (inactive) |
| Fc1ccccc1/C=N/n1cnnc1 | 540 | -6.3% (inactive) | -60.4% (inactive) | 172% | 0.728 | -0.356 | 0.425 | 4.25% (inactive) | -0.297 (inactive) | -6.2e-06 (inactive) | 0.00552 (inactive) | inactive | 5.22% (inactive) |
| CCOC(=O)c1c(CNCCN(CC)CC)n(C)c2cc(Br)c(OC)cc12 | 321 | 3.8% (inactive) | -25% (inactive) | 77.4% | -0.115 | 0.118 | -0.0858 | 1.75% (inactive) | -0.439 (inactive) | -8.8e-06 (inactive) | 0.00617 (inactive) | inactive | 28.1% (inactive) |
| CCOC(=O)c1cc2c(=O)n3cccc(C)c3nc2n(C)c1=N | 622 | -8.8% (inactive) | -51.9% (inactive) | 142% | 1.38 | -1.25 | -0.0406 | 6.04% (inactive) | -0.436 (inactive) | -8.5e-05 (inactive) | 0.00241 (inactive) | inactive | 119% (active) |
| CN(Cc1c(O)ccc2c1oc(=O)c1ccccc12)C1CCCCC1 | 585 | -2.8% (inactive) | 6.7% (inactive) | 172% | 0.636 | 0.684 | 0.214 | -4.27% (inactive) | -0.348 (inactive) | -7e-05 (inactive) | 0.00514 (inactive) | inactive | 3.79% (inactive) |
| COCc1cc(C)nc(SCC(=O)Nc2ccc(C)c(C)c2)c1C#N | 618 | -2.6% (inactive) | -92.9% (inactive) | 161% | -2.03 | 0.714 | 1.02 | 5.65% (inactive) | -0.269 (inactive) | -9.9e-06 (inactive) | 0.00532 (inactive) | inactive | -8.23% (inactive) |
| c1ccc(OCc2nn3c(-c4cccnc4)nnc3s2)cc1 | 598 | -6.1% (inactive) | -87.1% (inactive) | 146% | 0.586 | -1.52 | -0.25 | -16.8% (inactive) | -0.423 (inactive) | -5.5e-05 (inactive) | 0.0063 (inactive) | inactive | 22.5% (inactive) |
| COc1cc(C)nc(Oc2ccc(=O)n(C)n2)n1 | 616 | -10.3% (inactive) | 13.1% (inactive) | 188% | 0.099 | -0.292 | 0.697 | -8.95% (inactive) | -0.38 (inactive) | -2.2e-05 (inactive) | 0.00541 (inactive) | inactive | 3.29% (inactive) |
| CCn1cc(C(=O)NCc2ccccn2)c(=O)c2cc(F)c(N3CCN(C)CC3)cc21 | 461 | -3.5% (inactive) | -38.2% (inactive) | 185% | -1.96 | 2.4 | 0.403 | -0.624% (inactive) | -0.292 (inactive) | -3e-05 (inactive) | 0.00581 (inactive) | inactive | 6.37% (inactive) |
| O=c1[nH]nc2n1CCCCC2 | 530 | -27.5% (inactive) | -139% (inactive) | 180% | 1.3 | -1.27 | -0.317 | 7.73% (inactive) | -0.501 (inactive) | -0.000113 (inactive) | 0.00508 (inactive) | inactive | 11.3% (inactive) |
